Assay results reported in ChEMBL document CHEMBL1909611, “Identification and SAR of selective inducible nitric oxide synthase (iNOS) dimerization inhibitors” (Bioorg Med Chem Lett, 2011).
The source made the active and inactive calls. The calls are words filed in the database; no cut-off is given here.

Assays:
[1] = biological target: T1, Nitric oxide synthase, inducible (Mus musculus) (UniProt P29477); test: Inhibition of IFN-gamma/LPS-induced iNOS dimerization in mouse RAW264.7 cells by Western blot analysis; assay type: cell-based
T1 sequence (whole entry): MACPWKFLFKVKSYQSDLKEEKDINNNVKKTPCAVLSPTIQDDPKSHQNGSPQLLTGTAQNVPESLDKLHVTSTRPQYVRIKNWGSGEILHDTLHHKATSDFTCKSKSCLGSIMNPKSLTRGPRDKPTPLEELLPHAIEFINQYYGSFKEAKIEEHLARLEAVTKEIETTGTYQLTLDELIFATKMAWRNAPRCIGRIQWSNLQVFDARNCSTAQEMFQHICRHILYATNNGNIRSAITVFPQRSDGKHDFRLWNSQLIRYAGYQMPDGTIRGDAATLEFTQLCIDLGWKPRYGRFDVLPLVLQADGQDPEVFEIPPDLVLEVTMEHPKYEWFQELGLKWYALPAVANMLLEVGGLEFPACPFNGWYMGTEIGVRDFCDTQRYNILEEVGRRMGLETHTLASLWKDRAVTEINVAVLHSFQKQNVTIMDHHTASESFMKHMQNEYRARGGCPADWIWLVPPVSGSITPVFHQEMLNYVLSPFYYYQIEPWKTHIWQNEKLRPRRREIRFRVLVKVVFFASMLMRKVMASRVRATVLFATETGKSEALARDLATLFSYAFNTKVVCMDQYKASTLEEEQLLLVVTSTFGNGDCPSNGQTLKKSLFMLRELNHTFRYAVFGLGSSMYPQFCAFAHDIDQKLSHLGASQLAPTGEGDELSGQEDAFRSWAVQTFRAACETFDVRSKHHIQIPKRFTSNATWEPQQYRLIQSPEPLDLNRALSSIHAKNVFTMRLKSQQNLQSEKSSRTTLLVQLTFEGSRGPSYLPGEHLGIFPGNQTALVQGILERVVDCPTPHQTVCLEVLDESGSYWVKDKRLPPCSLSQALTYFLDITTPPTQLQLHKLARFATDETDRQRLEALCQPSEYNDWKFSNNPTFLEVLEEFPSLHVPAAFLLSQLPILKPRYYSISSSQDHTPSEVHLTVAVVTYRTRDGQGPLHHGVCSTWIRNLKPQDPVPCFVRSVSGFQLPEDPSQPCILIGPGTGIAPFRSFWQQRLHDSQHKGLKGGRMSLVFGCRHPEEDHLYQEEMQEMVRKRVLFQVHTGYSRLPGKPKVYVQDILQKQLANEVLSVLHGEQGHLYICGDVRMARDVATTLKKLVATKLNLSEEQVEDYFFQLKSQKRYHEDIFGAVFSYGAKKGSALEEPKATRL
Method in brief: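 RAW 264.7 cells seeded at 1.8 × 10⁶ cells/well and incubated 5 h. Then stimulated overnight with murine IFN-γ (100 U/mL final) and LPS (2 µg/mL final) plus 10 µM compound or vehicle (0.1% DMSO final). Lysates protein-normalized, run on 4–20% Tris–glycine gel under low-temperature SDS–PAGE in a cold room. Blotted with mouse anti-iNOS, read by infrared imaging.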

[2] = biological target: T2, Nitric oxide synthase, inducible (Homo sapiens, UniProt P35228); test: Inhibition of human iNOS
T2 sequence (P35228 whole entry): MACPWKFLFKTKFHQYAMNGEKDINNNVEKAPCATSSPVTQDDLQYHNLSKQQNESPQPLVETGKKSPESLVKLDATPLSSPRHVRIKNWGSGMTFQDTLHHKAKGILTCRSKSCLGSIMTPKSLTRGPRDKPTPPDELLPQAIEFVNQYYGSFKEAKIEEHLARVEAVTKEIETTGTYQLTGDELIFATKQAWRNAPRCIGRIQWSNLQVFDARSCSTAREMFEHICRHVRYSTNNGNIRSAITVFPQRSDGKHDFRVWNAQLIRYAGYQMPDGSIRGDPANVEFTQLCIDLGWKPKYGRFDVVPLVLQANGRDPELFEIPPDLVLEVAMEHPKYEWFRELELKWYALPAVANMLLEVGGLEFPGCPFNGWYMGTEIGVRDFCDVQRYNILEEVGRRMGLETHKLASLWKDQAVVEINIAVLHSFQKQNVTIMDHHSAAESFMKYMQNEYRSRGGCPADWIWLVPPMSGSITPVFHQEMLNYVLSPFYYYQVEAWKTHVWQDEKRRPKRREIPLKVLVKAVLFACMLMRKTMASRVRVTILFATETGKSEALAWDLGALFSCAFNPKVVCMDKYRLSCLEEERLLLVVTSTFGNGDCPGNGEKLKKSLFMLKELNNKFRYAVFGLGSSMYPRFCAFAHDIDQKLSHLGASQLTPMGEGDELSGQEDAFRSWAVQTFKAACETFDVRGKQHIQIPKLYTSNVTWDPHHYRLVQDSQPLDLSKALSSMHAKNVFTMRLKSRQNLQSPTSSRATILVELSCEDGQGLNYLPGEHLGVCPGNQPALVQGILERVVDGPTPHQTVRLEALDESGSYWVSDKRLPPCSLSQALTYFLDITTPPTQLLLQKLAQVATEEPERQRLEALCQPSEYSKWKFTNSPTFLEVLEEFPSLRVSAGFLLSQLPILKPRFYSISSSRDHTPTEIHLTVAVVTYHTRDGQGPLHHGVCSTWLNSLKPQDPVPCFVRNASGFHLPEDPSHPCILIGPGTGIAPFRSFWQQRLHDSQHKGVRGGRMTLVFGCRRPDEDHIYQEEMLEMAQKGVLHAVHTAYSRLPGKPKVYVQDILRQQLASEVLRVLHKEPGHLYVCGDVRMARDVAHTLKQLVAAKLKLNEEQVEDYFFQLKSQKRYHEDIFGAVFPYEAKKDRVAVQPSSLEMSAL

Nitric oxide synthase 1 [3] = biological target: T3, Nitric oxide synthase 1 (Homo sapiens, UniProt P29475); test: Inhibition of human nNOS expressed in HEK293 cells assessed as inhibition ionomycin-induced nitric oxide production at 100 uM incubated for 24 hrs measured after 18 hrs of ionomycin challenge by 2,3-diaminonaphthalene assay; assay type: cell-based
T3 sequence (P29475 whole entry): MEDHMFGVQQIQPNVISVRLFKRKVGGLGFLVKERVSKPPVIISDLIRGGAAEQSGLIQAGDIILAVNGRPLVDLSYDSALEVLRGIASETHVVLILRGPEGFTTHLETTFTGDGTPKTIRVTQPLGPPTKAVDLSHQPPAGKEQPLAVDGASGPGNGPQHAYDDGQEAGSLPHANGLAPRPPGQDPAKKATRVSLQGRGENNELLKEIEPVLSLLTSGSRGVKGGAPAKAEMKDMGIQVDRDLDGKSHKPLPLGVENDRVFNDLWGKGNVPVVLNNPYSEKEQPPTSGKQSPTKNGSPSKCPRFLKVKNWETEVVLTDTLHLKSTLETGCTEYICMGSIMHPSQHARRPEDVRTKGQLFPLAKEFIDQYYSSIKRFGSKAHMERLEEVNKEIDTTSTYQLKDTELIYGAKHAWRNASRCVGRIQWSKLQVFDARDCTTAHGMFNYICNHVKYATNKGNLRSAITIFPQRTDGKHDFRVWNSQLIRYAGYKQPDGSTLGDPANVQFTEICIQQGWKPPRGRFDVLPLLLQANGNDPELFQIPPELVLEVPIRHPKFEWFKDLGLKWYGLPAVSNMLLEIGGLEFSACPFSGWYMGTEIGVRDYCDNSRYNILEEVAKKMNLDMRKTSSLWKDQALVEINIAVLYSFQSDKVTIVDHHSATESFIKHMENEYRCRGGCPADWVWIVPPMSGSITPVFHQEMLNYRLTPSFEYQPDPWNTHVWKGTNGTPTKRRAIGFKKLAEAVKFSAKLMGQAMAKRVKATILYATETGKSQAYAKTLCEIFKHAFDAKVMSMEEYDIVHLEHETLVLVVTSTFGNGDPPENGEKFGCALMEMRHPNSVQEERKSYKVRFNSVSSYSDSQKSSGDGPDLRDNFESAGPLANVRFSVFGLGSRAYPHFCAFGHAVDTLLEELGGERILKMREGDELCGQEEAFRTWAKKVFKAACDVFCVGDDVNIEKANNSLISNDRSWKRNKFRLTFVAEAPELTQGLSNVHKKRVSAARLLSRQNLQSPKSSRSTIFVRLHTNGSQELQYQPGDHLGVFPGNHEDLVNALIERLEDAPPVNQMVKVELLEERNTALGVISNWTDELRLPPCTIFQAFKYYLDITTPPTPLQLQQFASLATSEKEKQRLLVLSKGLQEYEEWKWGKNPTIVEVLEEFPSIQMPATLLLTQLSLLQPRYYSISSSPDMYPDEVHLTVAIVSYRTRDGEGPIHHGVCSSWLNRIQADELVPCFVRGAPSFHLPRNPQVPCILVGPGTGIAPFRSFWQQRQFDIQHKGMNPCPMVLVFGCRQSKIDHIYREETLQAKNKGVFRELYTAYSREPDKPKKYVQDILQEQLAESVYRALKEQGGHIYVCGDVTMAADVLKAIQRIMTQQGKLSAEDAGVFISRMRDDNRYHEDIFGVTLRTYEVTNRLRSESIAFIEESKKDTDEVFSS
Method in brief: (§1)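 Transiently transfected cells plated at 5e5 cells/ml; compounds added immediately by pin transfer. Incubated 24 h with compound, then activated by ionophore (0.8 µM final). Fluorescence (ex 360/em 425 nm) read after raising pH with NaOH (0.12 N final). Values are mean of three experiments with SD. At 100 µM, <50% inhibition is reported as >100.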

[4] = biological target: T4, Nitric oxide synthase 3 (Homo sapiens) (UniProt P29474); test: Inhibition of human eNOS expressed in HEK293 cells assessed as inhibition A23187-induced nitric oxide production at 100 uM incubated for 24 hrs measured after 18 hrs of A23187 challenge by 2,3-diaminonaphthalene assay; assay type: cell-based; method in brief: as §1
T4 sequence (whole entry): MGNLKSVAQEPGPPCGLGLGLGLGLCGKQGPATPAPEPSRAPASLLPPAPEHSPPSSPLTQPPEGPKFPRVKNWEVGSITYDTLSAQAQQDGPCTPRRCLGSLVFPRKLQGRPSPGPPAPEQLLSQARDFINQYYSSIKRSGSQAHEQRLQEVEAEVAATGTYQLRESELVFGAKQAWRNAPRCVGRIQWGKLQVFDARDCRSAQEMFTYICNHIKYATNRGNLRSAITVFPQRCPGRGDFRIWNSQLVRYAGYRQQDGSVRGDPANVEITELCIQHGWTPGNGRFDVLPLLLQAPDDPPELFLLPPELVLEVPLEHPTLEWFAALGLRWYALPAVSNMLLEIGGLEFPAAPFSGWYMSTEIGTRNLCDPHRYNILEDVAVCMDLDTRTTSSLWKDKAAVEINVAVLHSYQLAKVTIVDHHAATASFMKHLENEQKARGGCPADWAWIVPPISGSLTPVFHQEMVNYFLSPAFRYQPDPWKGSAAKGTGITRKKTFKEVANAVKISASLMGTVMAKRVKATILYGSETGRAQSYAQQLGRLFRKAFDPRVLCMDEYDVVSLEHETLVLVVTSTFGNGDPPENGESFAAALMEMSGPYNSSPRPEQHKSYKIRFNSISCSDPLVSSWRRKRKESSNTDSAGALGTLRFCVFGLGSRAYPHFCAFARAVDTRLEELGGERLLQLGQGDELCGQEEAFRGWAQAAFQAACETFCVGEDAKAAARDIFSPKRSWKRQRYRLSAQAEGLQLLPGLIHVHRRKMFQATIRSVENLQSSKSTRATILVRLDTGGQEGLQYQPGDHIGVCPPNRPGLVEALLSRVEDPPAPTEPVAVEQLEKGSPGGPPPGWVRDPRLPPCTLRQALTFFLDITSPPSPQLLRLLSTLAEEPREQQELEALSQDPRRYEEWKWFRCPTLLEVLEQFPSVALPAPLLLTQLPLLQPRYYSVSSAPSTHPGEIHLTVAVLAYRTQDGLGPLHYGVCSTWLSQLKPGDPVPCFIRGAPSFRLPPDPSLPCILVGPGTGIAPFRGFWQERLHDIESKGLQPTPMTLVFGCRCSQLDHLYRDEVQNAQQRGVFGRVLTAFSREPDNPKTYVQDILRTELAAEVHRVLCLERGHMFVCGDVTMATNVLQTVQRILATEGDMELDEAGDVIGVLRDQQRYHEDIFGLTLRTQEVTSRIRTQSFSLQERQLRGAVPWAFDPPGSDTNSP

Rattus norvegicus [5] = test: Antiinflammatory activity in po dosed Lewis rat endotoxemia model assessed as inhibition of LPS-induced plasma nitrate accumulation after 6 hrs; assay type: functional
Rattus norvegicus [6] = test: Antiinflammatory activity in Lewis rat assessed as inhibition of carrageenan-induced edema at 3 to 30 mg/kg, po administered 15 mins before carrageenan challenge measured after 5 hrs; assay type: functional, organism-based
Rattus norvegicus [7] = test: Antiinflammatory activity in Lewis rat assessed as inhibition of carrageenan-induced thermal hyperalgesia at 3 to 30 mg/kg, po administered 15 mins before carrageenan challenge measured after 5 hrs; assay type: functional, organism-based
Rattus norvegicus [8] = test: Analgesic activity in po dosed Lewis rat post operative brennan model assessed as incison-induced paw weight bearing response after 30 to 120 mins; assay type: functional, organism-based
Nitric oxide synthase 1 [9] = biological target: T3, Nitric oxide synthase 1; test: Inhibition of human nNOS expressed in HEK293 cells assessed as inhibition ionomycin-induced nitric oxide production incubated for 24 hrs measured after 18 hrs of ionomycin challenge by 2,3-diaminonaphthalene assay; assay type: cell-based; method in brief: as §1
[10] = biological target: T2, Nitric oxide synthase, inducible; test: Inhibition of human iNOS expressed in human HEK293 cells assessed as nitrite accumulation after 18 hrs by 2,3-diaminonapthalene assay; assay type: cell-based
Method in brief: as §1, with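 “18” for “24”, “for nitrite accumulation.” for “with compound, then activated by ionophore (0.8 µM final).”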

Nitric oxide synthase 3 = biological target: T5, Nitric oxide synthase 3 (Homo sapiens, UniProt P29474); test: Inhibition of human eNOS expressed in HEK293 cells assessed as inhibition A23187-induced nitric oxide production incubated for 24 hrs measured after 18 hrs of A23187 challenge by 2,3-diaminonaphthalene assay; assay type: cell-based; method in brief: as §1
T5 sequence (P29474 whole entry): T4 sequence (whole entry)

[11] = biological target: T2, Nitric oxide synthase, inducible; test: Inhibition of human iNOS expressed in human HEK293 cells assessed as nitrite accumulation at 100 uM after 18 hrs by 2,3-diaminonapthalene assay; assay type: cell-based
Method in brief: as §1, with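 “18” for “24”, “for nitrite accumulation.” for “with compound, then activated by ionophore (0.8 µM final).”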

inhibition [1] | IC50 [2] [µM] | inhibition (Nitric oxide synthase 1 [3]) [%] | inhibition [4] [%] | EC50 (Nitric oxide synthase 1 [9]) [µM] | EC50 [10] [µM] | EC50 (Nitric oxide synthase 3) [µM] | inhibition [11] [%] | Compound | ED50 (Rattus norvegicus [5]) [mg/kg] | inhibition (Rattus norvegicus [6]) | inhibition (Rattus norvegicus [7]) | Activity (Rattus norvegicus [8])
Active | 0.01 |  |  |  |  |  |  | Cc1cc(N(C)CCCNCc2ccc3c(c2)OCO3)nc(-n2ccnc2)n1 |  |  |  | 
Active | 0.007 |  |  | 17.3 | 0.008 | > 100 |  | CN(CCCNCc1ccc2c(c1)OCO2)c1nc(-n2ccnc2)ns1 [KD7040] |  |  |  | 
Active | > 100 | < 50 | < 50 | > 100 | > 100 | > 100 | < 50 | CN(CCCNCc1ccccc1)c1nc(-n2ccnc2)ns1 |  |  |  | 

The remaining lines, values behind:

Compound | inhibition [1] | IC50 [2] [µM] | inhibition (Nitric oxide synthase 1 [3]) [%] | inhibition [4] [%] | EC50 (Nitric oxide synthase 1 [9]) [µM] | EC50 [10] [µM] | EC50 (Nitric oxide synthase 3) [µM] | inhibition [11] [%] | ED50 (Rattus norvegicus [5]) [mg/kg] | inhibition (Rattus norvegicus [6]) | inhibition (Rattus norvegicus [7]) | Activity (Rattus norvegicus [8])
Cc1cc(C(C)(C)NCCNCc2ccc3c(c2)OCO3)nc(-n2ccnc2)n1 |  |  | < 50 | < 50 | > 100 | 2.3 | > 100 |  | 9.3 | Active | Active | Active
Cc1cc(N(C)CCCNCc2ccc3c(c2)OCO3)nc(-n2cccc2)n1 | inactive | > 100 |  |  |  |  |  |  |  |  |  | 
